# Bioassay records as filed in PubChem BioAssay.
# This is one part of a sample in which hits are shown more often than they occur.
# ABCB6 inh MLPCN = blocks the human ABCB6 transporter; fluorescence ratio to DMSO, % at 10 µM; K562-ABCB6 porphyrin accumulation, flow cytometry, 1 h; hits give low values; actives 0.19% (n = 360,000); Q9NP58;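 active means fluorescence ratio to DMSO below 75%, the collection mean minus 3 SD; inconclusive means too few cells collected in the well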;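 further: signal is porphyrin accumulated inside mitochondria; 100% equals median channel fluorescence of DMSO control wells; lower ratio means ABCB6 inhibition with less porphyrin fluorescence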
# Target sequence (Q9NP58 whole entry, looked up): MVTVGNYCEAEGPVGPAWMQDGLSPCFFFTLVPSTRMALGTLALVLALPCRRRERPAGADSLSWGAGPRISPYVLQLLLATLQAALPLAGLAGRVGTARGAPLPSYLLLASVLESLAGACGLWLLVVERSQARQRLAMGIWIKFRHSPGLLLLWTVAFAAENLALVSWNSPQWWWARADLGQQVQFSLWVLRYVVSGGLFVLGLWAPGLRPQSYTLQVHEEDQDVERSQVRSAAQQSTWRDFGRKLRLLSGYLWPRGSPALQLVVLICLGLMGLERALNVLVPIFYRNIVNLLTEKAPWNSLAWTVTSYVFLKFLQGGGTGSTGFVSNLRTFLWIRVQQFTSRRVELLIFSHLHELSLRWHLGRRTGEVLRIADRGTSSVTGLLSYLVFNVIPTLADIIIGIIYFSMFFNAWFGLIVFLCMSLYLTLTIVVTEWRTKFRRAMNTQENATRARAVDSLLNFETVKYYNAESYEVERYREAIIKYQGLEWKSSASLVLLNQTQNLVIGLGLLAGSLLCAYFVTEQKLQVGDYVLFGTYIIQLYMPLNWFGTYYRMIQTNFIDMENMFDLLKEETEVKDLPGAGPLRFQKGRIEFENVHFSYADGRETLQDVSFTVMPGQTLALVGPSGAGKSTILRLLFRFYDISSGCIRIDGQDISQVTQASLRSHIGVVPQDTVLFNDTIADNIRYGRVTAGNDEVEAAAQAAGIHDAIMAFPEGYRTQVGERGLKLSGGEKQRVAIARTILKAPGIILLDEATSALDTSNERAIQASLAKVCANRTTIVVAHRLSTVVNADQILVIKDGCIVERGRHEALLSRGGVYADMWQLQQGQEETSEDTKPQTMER
# XiGFP reactiv = reactivates the inactive X chromosome in mouse fibroblasts; XiGFP mouse fibroblasts, % GFP-positive cells imaging, 3 d; cells co-treated with 5-aza-dC sensitizer; scaled so ellipticine positive control = 100%; activation, % at 7.58 µM; actives 0.055% (n = 360,000); AID 743238;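 active means mean normalized replicate activation at least 10% and every replicate at or above 10%; inconclusive means only one of the two criteria met; inactive means mean below 10% and not all replicates reach 10%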;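 further: 0% = median of on-plate neutral control wells and 100% = ellipticine 6 µM median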
#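 System: SV40-immortalized XiGFP fibroblast cells, line 68-5-11 / Incubation: 3-day compound exposure, then 15 min fixation at room temperature / Compound: single concentration per compound, delivered by pin transfer / Buffer or medium: DMEM plus 5-aza-dC sensitizer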
# Myeloid diff 2 = promotes myeloid progenitor differentiation; ER-HoxA9 myeloid progenitors, lysozyme-GFP differentiation, flow cytometry; calls only at 10 µM; actives 1% (n = 360,000); AID 624256;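 active means normalized GFP-positive differentiation at or above the plate's own cutoff, the solvent-only control mean plus 3 SD; inconclusive means no clear call, values can overlap the other calls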;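 further: cells exposed to compound for four days before flow analysis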
# The depositor's hits bear a star; i = inactive; ? = inconclusive; · = no result shown; + = active, no number.
SMILES,ABCB6 inh MLPCN,XiGFP reactiv,Myeloid diff 2
COC(=O)Nc1ccc([N+](=O)[O-])cc1OC,102,0,i
ClCC1NCC(c2ccccc2Cl)c2c1[nH]c1ccccc21 (stereo not given),183,4,+
CCCN1C[C@H](C)[C@@H](OC)CN(C)C(=O)c2ccc(NC(=O)Nc3c(C)noc3C)cc2OC[C@H]1C,·,0,·
O=C(NCc1ccc(OC(F)(F)F)cc1)C12CN(Cc3ccccc3)CC1C(c1cccc([N+](=O)[O-])c1)=NO2 (stereo not given),97,0,i
C[C@@H]1CCCCO[C@@H](CN(C)S(=O)(=O)c2ccccc2)[C@H](C)CN([C@H](C)CO)C(=O)c2cc(NC(=O)Cc3ccccc3)ccc2O1,·,0,·
O=C(Nc1cc(S(=O)(=O)Nc2ccccc2Cl)ccc1O)c1sc2cc(Cl)ccc2c1Cl,102,0,+
COc1ccc(NC(=O)Nc2ccc3c(c2)C(=O)N([C@H](C)CO)C[C@@H](C)[C@@H](CN(C)C(=O)Nc2ccc(C(F)(F)F)cc2)O3)cc1,·,1,·
CCn1cc(C(=O)NC(C)C23CC4CC(CC(C4)C2)C3)cn1 (stereo not given),94,0,+
COc1ccc(-c2nc(/C=C3\C(C)=Nc4ccccc43)c(O)o2)cc1,94,0,i
Cc1ccc(S(=O)(=O)N2CCN(CC(=O)N3CCOCC3)CC2)cc1,102,0,i
COc1cnc(-c2ccccn2)nc1N(C)C,95,1,+
CO[C@@H]1CN(C)C(=O)c2ccc(NC(C)=O)cc2OC[C@H](C)N(Cc2nccs2)C[C@@H]1C,·,0,·
COc1ccc2c3c(n(C)c2c1)[C@H](CO)N(C)CC31CCN(C(=O)c2ccc3c(c2)OCO3)CC1,·,0,·
COc1ccc(NC(=O)CCc2nnc3ccc(NCc4ccco4)nn23)cc1OC,94,0,?
COc1ccc(NC(=O)c2csc(Cc3ccc(Cl)cc3)n2)cc1,98,0,i
Cc1ccc(C2(C)NC(=O)N(CC(=O)Nc3ccc(Cl)c(S(=O)(=O)N4CCCCC4)c3)C2=O)cc1 (stereo not given),99,0,i
N#CC(=Cc1ccccn1)c1nc(-c2ccc(Cl)cc2)cs1,165,1,+
O=S(=O)(N[C@@H]1CC[C@H](CCn2cc(-c3ccccn3)nn2)O[C@H]1CO)c1cccc(F)c1,·,1,·
O=C(c1ccc([N+](=O)[O-])s1)N1CCc2ccccc21,106,0,+
Cc1cc(NC(=O)CSc2nc(CCC3CCCC3)nc3ccccc23)no1,101,·,+
Cc1ccc(S(=O)(=O)CS(=O)(=O)c2ccc(C)cc2)cc1,191,2,i
COc1ccc(NC(=O)Nc2ccc3c(c2)C(=O)N([C@H](C)CO)C[C@H](C)[C@@H](CN(C)C(=O)Nc2cccc4ccccc24)O3)cc1,·,-1,·
N/C(Cc1nc2ccccc2s1)=N\O,123,0,+
N#CCCSCc1ccc2oc(C(=O)O)cc2c1,103,·,i
CCCC[n+]1ccn(-c2nc3ccccc3nc2[N-]S(=O)(=O)c2cccs2)c1,90,0,i
SMILES,ABCB6 inh MLPCN,XiGFP reactiv,Myeloid diff 2
Cc1ccc(S(=O)(=O)Nc2cccc3c2O[C@@H](CN(C)Cc2ccccc2)[C@H](C)CN([C@H](C)CO)C3=O)cc1,·,0,·
CCC(=O)N(C)C[C@H]1Oc2cc(C3=CCCC3)ccc2S(=O)(=O)N([C@H](C)CO)C[C@@H]1C,·,0,·
COc1ccc(N2C[C@H](CSC)[C@@H](CC(=O)Nc3ccc(Br)cc3)C2=O)cc1,99,0,i
Cc1ccc(CN(CC(=O)NCc2ccc3c(c2)OCO3)C(=O)c2csnn2)cc1,88,0,+
O=C(Cc1ccc(F)cc1)N1CCN(c2ccc([N+](=O)[O-])cc2)CC1,103,0,+
COC(=O)Cc1ccc(NC(=S)NC2CC2)cc1,91,0,+
COc1ccc(-c2cc(C(F)F)n3ncc(C(=O)NCC4CCCO4)c3n2)cc1 (stereo not given),108,·,i
C=CCN(CC=C)c1nc2ccccc2nc1C(C#N)C(=O)OC(C)C (stereo not given),120,·,+
C[C@@H]1CCCCO[C@H](CN(C)C(=O)Nc2ccc(C(F)(F)F)cc2)[C@@H](C)CN([C@H](C)CO)C(=O)c2cc(NC(=O)Nc3ccc(C(F)(F)F)cc3)ccc2O1,·,0,·
CCN(C(=O)CSc1n[nH]c(-c2ccc(OC)cc2)n1)c1c(N)n(Cc2ccccc2)c(=O)[nH]c1=O,126,0,+
COC(=O)C1=C(C)N(Cc2ccccc2)C(=NCc2cccc(C(F)(F)F)c2)N[C@H]1c1cccc(C(F)(F)F)c1,98,·,?
COc1ccc(/C=C2\CCOC2=O)cc1,98,·,i
CCCNC(=O)N1C[C@H](O)COC[C@@H]2O[C@H](CC(=O)N3CCOCC3)CC[C@H]21,·,0,·
